Screening results: PubChem BioAssay, several laboratories
Hits are enriched below; roughly 2% of the tested compounds scored in any of these assays.
FXN GAA850 act – FXN promoter activators, primary screen, cell-based, luciferase luminescence, HEK293 lucGAA850. activation, % at 6 µM. HEK293 lucGAA850 FXN promoter luciferase reporter, 24 h; percent of 10 µM SAHA response. 360,000 compounds, 0.56% hits;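 active means activation above the average of all compounds screened plus 3 SD, cutoff fixed separately per campaign, cut at about 7.5% in these data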
NR2E3 ag-1 – NR2E3 agonists in two-hybrid cells, primary screen, cell-based, luminescence, CHO-S, Gal4-NCOR/VP16-NR2E3 | 360,000 compounds, 0.35% hits | Photoreceptor-specific nuclear receptor (Homo sapiens), Q9Y5X4 | luciferase | inhibition of corepressor binding, % at 3.98 µM;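 active means inhibition above the mean of all tested compounds plus 3 SD, cut at about 70% in these data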;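 further: higher means lower luciferase signal from less NR2E3 corepressor binding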
Target sequence (Q9Y5X4 whole entry, looked up, the tested form may be a part): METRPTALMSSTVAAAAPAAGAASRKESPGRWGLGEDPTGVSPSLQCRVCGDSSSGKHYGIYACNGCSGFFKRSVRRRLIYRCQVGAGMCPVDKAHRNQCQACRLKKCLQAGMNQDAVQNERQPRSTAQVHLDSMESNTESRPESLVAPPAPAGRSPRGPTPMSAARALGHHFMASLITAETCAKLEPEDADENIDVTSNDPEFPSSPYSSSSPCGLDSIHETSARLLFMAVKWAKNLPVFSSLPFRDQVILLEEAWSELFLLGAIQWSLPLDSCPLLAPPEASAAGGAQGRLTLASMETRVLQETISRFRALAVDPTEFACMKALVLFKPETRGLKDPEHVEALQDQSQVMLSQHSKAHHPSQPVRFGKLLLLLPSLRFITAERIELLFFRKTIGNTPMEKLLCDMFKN
T cell HTS – modulators of CD8 T cell-vesicle binding, primary screen, mouse 2C CD8+ T cells, flow cytometry | AID 2052, 2009 | 330,000 compounds, 0.068% hits | response (vesicle binding), % at 7 µM | 2C CD8+ T cell-vesicle binding; stronger effect = lower value;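 active means response, share of CD8 T cells binding vesicles, and their 90th percentile fluorescence all below set limits, cut at about 80% in these data, passing the limit was not always enough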;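 further: values below 100% mean blocked vesicle binding to the CD8+ T cells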
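Material: 2C TCR transgenic mouse naive CD8+ T cells, MACS-purified. Also added: QL9-charged Drosophila Ld/ICAM-1/B7-1 vesicles. Timing: binding 1.5 h at 37 °C. Measured by: high-throughput flow cytometry with anti-B7-1 and anti-CD8 staining. Read-out: percent CD8+ FL2 mean versus row control. Controls: Unloaded micro-vesicles (low), QL9 vesicles with 0.7% DMSO (high).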
Myeloid diff 2 – induction of myeloid progenitor differentiation, primary screen, cell-based, flow cytometry, MLPCN library | calls only at 10 µM | 360,000 compounds, 1% hits | ER-HoxA9 myeloid progenitors, lysozyme-GFP differentiation;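 active means normalized GFP-positive differentiation at or above the plate's own cutoff, the solvent-only control mean plus 3 SD; inconclusive means no clear call, values can overlap the other calls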;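 further: cells exposed to compound for four days before flow analysis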
NR2E3 ag-2 – inhibitors of NR2E3-RetCOR corepressor binding, primary screen, NR2E3 agonist project, biochemical, TR-FRET, GST-NR2E3, biotin-RetCOR | Photoreceptor-specific nuclear receptor (Homo sapiens), Q9Y5X4 | 1536-well | inhibition of corepressor binding, % at 4.78 µM | 320,000 compounds, 0.12% hits | AID 2300, 2010;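 active means percent inhibition above the cutoff of mean plus 3 SD of all tested compounds, set per screening campaign, cut at about 20% in these data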
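System: GST-tagged NR2E3 plus biotinylated RetCOR corepressor; Buffer or medium: pH 7.5 Tris-based buffer; Probe or stimulus: RetCOR corepressor, biotinylated, 7 nM; Doses: compound at 4.8 µM, single dose; Schedule: 5 h incubation at 4 °C; Technique: time-resolved FRET; Evaluation: percent inhibition of TR-FRET ratio; Replication: one well per compound, singlicate testing.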
NR2E3 ag confirm – NR2E3 agonist confirmation in cells, cell-based, luminescence, CHO-S two-hybrid. AID 624378, 2012. inhibition, % at 3.98 µM. CHO-S mammalian two-hybrid NR2E3-NCOR, luciferase luminescence. 2,300 compounds, 51% hits. shares compounds with NR2E3 ag-1;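 active means average inhibition above a cutoff equal to the mean inhibition of all tested compounds plus one SD, cut at about 70% in these data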
VP16 counter – GAL4-VP16 reporter modulators, confirmation, counter-screen for NR2E3 agonist project, cell-based, luminescence, CHO-S, high throughput. shares compounds with NR2E3 ag-1. CHO-S GAL4-VP16 luciferase reporter. inhibition, % at 3.98 µM. 2,300 compounds, 29% hits. AID 624379, 2012;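 active means mean inhibition above a cutoff equal to the average over all tested compounds plus one standard deviation, cut at about 70% in these data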;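 further: luciferase from a UAS reporter driven by GAL4-VP16 transactivation; higher means less reporter light so more repression of VP16 activity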
Each line names hits and unclear results; the compound was inactive in the other large screens (follow-up assays come after a bar, where shown).

COc1ccc(Cl)cc1Cn1c(C)c(C(=O)NCc2cccc([N+](=O)[O-])c2)sc1=O	none (no result: T cell HTS, NR2E3 ag-2) | NR2E3 ag confirm inactive | VP16 counter inactive
COc1cnc(-c2ccccn2)nc1N(C)C	Myeloid diff 2 active | NR2E3 ag confirm inactive | VP16 counter inactive
CC1(C(=O)Nc2ccc(Cl)c(Cl)c2)CCN1C(=O)CC(c1ccccc1)c1ccccc1 (configuration not stated)	none (no result: T cell HTS, NR2E3 ag-2)
COc1cccc(COc2cc3ccccc3nc2C)c1	NR2E3 ag-1 73 | NR2E3 ag confirm 94 | VP16 counter 76
Cn1cnnc1SCC(=O)NC1CCCN(Cc2ccccc2F)C1 (configuration not stated)	none
CC(=O)c1ccc(C2CC(OCCF)=CC(=O)O2)cc1 (configuration not stated)	none (no result: FXN GAA850 act, NR2E3 ag-1, T cell HTS, NR2E3 ag-2)
CC(C(=O)OCC(=O)c1ccccc1)N1C(=O)c2ccccc2C1=O (configuration not stated)	none
CC(=O)n1cc(CO)c2ccccc21	none
CCc1ccc(NS(=O)(=O)c2ccc(OC)c3ncccc23)cc1	none
COc1ccc(NS(=O)(=O)c2ccc(-n3nnc4ccccc43)c([N+](=O)[O-])c2)cc1	none | NR2E3 ag confirm inactive | VP16 counter inactive
CCn1nc(C)c(CNC(=O)c2ccc(OC3CCN(Cc4ccccn4)CC3)cc2)c1C	NR2E3 ag-1 79 (no result: NR2E3 ag-2) | NR2E3 ag confirm inactive | VP16 counter inactive
CCN(CC)CCN(C)C1CCC(c2ccccc2)CC1 (configuration not stated)	none
COc1ccccc1NC(=S)NN=C(C)c1ccccn1	NR2E3 ag-1 78, Myeloid diff 2 inconclusive (no result: T cell HTS, NR2E3 ag-2) | NR2E3 ag confirm inactive | VP16 counter inactive
CC1(C(=O)Nc2cccc(C#N)c2)CCN1C(=O)c1ccccc1CCc1ccccc1 (configuration not stated)	none (no result: T cell HTS, NR2E3 ag-2)
CCCn1c(=O)c(C(=O)NC(C)c2ccccc2)c(O)c2ccccc21 (configuration not stated)	none
CC1(C(=O)Nc2ccccc2)CCN1C(=O)Cc1ccc(-c2ccccc2)cc1 (configuration not stated)	none (no result: T cell HTS, NR2E3 ag-2) | NR2E3 ag confirm inactive | VP16 counter inactive
Cc1nc(NS(=O)(=O)c2ccccc2)sc1C(=O)NNS(=O)(=O)c1ccccc1	none
CCC[C@H]1CN(c2ccc(OC)cc2)C(=O)[C@@H]1CC(=O)NC	none (no result: T cell HTS, NR2E3 ag-2)
Cc1nnsc1C(=O)NC1CCCc2c1cnn2-c1ccc(C(C)(C)C)cc1 (configuration not stated)	NR2E3 ag-1 93 | NR2E3 ag confirm 78 | VP16 counter 75
COc1ccc(CNC(=O)c2cccc3c(-c4ccc(F)c(F)c4)coc23)cc1OC	none (no result: T cell HTS, NR2E3 ag-2) | NR2E3 ag confirm 79.5 | VP16 counter inactive
O=C(N/N=C/C=C/c1ccc2c(c1)OCO2)C(O)c1ccccc1 (configuration not stated)	none
O=c1c2c(nc3nc(NCc4ccc(Cl)cc4)[nH]n13)CCC2	none
COc1ccc(OC2C(=O)N(Cc3ccc(F)cc3)C2c2cc(OC)c(OC)c(OC)c2)cc1 (configuration not stated)	none
CN1c2ccccc2C(O)=C(C(=S)Nc2ccc(F)c(Cl)c2)S1(=O)=O	none | NR2E3 ag confirm 88 | VP16 counter inactive
CC(C)(C)c1ccc(-n2ncc3c2CCCC3NC(=O)CN2CCOC2=O)cc1 (configuration not stated)	none | NR2E3 ag confirm inactive | VP16 counter inactive
OC[C@@H]1CN(Cc2ccc(-c3ccccc3)cc2)C[C@H](n2cnc3c(NCc4ccncc4)ncnc32)O1	none (no result: T cell HTS, NR2E3 ag-2) | NR2E3 ag confirm 74 | VP16 counter inactive
COc1ccc(Cl)cc1NC(=O)CN(C)C(=O)c1ccc(N2CCCCCC2)c([N+](=O)[O-])c1	none | NR2E3 ag confirm inactive | VP16 counter inactive
O=C(NC1CCCCCC1)c1[nH]c(C(F)(F)F)nc1-c1ccccc1	none (no result: FXN GAA850 act, T cell HTS, NR2E3 ag-2)
C=CCn1c(SCc2ccccc2)nc2scc(-c3ccc(C)o3)c2c1=O	none
Cc1c(C(=O)NCc2ccc(C(C)C)cc2)sc(=O)n1Cc1ccc(S(=O)(=O)N(C)C)cc1	NR2E3 ag-1 74, Myeloid diff 2 active (no result: T cell HTS, NR2E3 ag-2) | NR2E3 ag confirm 87 | VP16 counter 80
O=C(O)c1ccccc1NC(=O)C1CCN(S(=O)(=O)c2cccc3nsnc23)CC1	none
O=C(NCC1(c2ccccc2)CCOCC1)c1ccc(Br)o1	none
CCCCCCC=C1CCC(CN2CCCC2)C1=O (configuration not stated)	none (no result: FXN GAA850 act, T cell HTS, NR2E3 ag-2)
O=C(O)CC(C(=O)O)N1C(=O)/C(=C/c2ccc(-c3nc4ccccc4s3)o2)SC1=S (configuration not stated)	none
C[C@@H]1COc2cc(N3CCSCC3)ccc2S(=O)(=O)N1	none (no result: FXN GAA850 act, T cell HTS, NR2E3 ag-2)
O=C(O)c1cccc(Cn2c(Cl)c(/C=N/Nc3ccccc3)sc2=O)c1	none | NR2E3 ag confirm inactive | VP16 counter inactive
Cc1cc(C(=O)NC2CCCc3c2cnn3-c2ccc(C)c(C)c2)n(C)n1 (configuration not stated)	NR2E3 ag-1 111 | NR2E3 ag confirm 98 | VP16 counter 88
Cc1ccsc1CNCC(O)c1ccccc1 (configuration not stated)	none
O=C(NCc1ccc(F)c(F)c1)c1ccc(-c2ccc(F)c(F)c2)c2ccoc12	none (no result: T cell HTS, NR2E3 ag-2)
COc1cc2c(oc(=O)c3cc(C)cc(OC)c32)c2c(C3OC(C)C(O)C(C)(O)C3O)ccc(O)c12 (configuration not stated)	none (no result: T cell HTS, Myeloid diff 2, NR2E3 ag-2) | NR2E3 ag confirm 71 | VP16 counter inactive
CC(O)CSc1nc2c(c(=O)[nH]c(=O)n2C)n1Cc1ccccc1Cl (configuration not stated)	none (no result: NR2E3 ag-2)
c1ccc(-c2nc(N3CCOCC3)c3ccccc3n2)nc1	none
COc1ccccc1N1CCN(C(=O)C2CCCN(S(=O)(=O)c3ccc4c(c3)oc(=O)n4C)C2)CC1 (configuration not stated)	NR2E3 ag-1 85 | NR2E3 ag confirm inactive | VP16 counter inactive
CCc1ccc(N=c2c([N+](=O)[O-])nn(-c3ccc4c(c3)OCCO4)n2O)cc1	none
C/C(=N\NC(=S)Nc1ccc(C)cc1)c1cccc(N)c1	none
Cc1ccc(OCc2ccc(C(=O)Nc3c(C)nn(Cc4c(F)c(F)c(F)c(F)c4F)c3C)o2)c([N+](=O)[O-])c1	none (no result: T cell HTS) | NR2E3 ag confirm inactive | VP16 counter inactive
CC(=O)Nc1ccc2[nH]c3ccccc3c2c1	none
CCOc1ccc(NC(=O)CN(C)C2=NS(=O)(=O)c3ccccc32)cc1	none (no result: T cell HTS, NR2E3 ag-2)
Cc1ccc(S(=O)(=O)Nc2nc3ccccc3nc2NCc2ccco2)cc1C	none | NR2E3 ag confirm inactive | VP16 counter inactive
CN(CC(=O)Nc1cccc(F)c1)C(=O)c1ccc(N2CCOCC2)c([N+](=O)[O-])c1	none
COCCCNC(=O)c1ccc(Cn2c(=O)c3ccccc3n(Cc3ccccc3C)c2=O)cc1	none
